Reference: ChEMBL document CHEMBL4392872, “Phomanolides C-F from a Phoma sp.: Meroterpenoids Generated via Hetero-Diels-Alder Reactions” (J Nat Prod, 2019)
Activity calls are given as the source filed them. No cut-off for these calls is given here.

Tests used:
Type in all cases: functional, cell-based
SH-SY5Y [1] = assay: Cytotoxicity against human SH-SY5Y cells measured after 48 hrs by MTS assay
Outline: (§1)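 Cells seeded at 1.0 × 10^4 per well and allowed to attach overnight. Medium then replaced with medium holding the test compound, positive control cisplatin, or 0.1% DMSO vehicle. Incubated 48 h at 37 °C, 5% CO2. MTS added and incubated 90 min at 37 °C in the dark, then OD read at 490 nm. Triplicate wells per concentration; each test run three times.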

HeLa [2] = assay: Cytotoxicity against human HeLa cells measured after 48 hrs by MTS assay; outline: as §1
HeLa [3] = assay: Cytotoxicity against human HeLa cells at 50 uM measured after 48 hrs by MTS assay
SH-SY5Y [4] = assay: Cytotoxicity against human SH-SY5Y cells at 50 uM measured after 48 hrs by MTS assay
MCF7 [5] = assay: Cytotoxicity against human MCF7 cells at 50 uM measured after 48 hrs by MTS assay
U-251 [6] = assay: Cytotoxicity against human U251 cells at 50 uM measured after 48 hrs by MTS assay
H4 [7] = assay: Cytotoxicity against human H4 cells at 50 uM measured after 48 hrs by MTS assay
MCF7 [8] = assay: Cytotoxicity against human MCF7 cells measured after 48 hrs by MTS assay; conditions: MCF7, 48 h; outline: as §1
H4 [9] = assay: Cytotoxicity against human H4 cells measured after 48 hrs by MTS assay; conditions: H4, 48 h; outline: as §1
U-251 [10] = assay: Cytotoxicity against human U251 cells measured after 48 hrs by MTS assay; conditions: U-251, 48 h; outline: as §1

SMILES	IC50 (SH-SY5Y [1]) [µM]	IC50 (HeLa [2]) [µM]	Activity (HeLa [3])	Activity (SH-SY5Y [4])	Activity (MCF7 [5])	Activity (U-251 [6])	Activity (H4 [7])	IC50 (MCF7 [8]) [µM]	IC50 (H4 [9]) [µM]	IC50 (U-251 [10]) [µM]
Cc1cc(O)cc2c1C[C@H]1CC(C)(C)/C=C/C[C@]3(C)OC4=CC(=O)O[C@]5(C)CC(=O)O[C@]45C[C@H]3C[C@H](O)[C@@]1(C)O2	83.5	50	–	–	–	–	–	–	–	–
CC1=CC(=O)O[C@@]23CC(=O)O[C@@]12C[C@H]1C[C@H](O)[C@@]2(C)Oc4cc(O)cc(C)c4C[C@H]2CC(C)(C)/C=C/C[C@]1(C)O3	–	–	inactive	inactive	inactive	inactive	inactive	–	–	–
CC1=CC(=O)O[C@@]23CC(=O)O[C@@]12C[C@H]1C[C@H](O)/C(C)=C\CC(C)(C)/C=C/C[C@]1(C)O3	–	–	inactive	inactive	inactive	inactive	inactive	–	–	–
CC1=CC(=O)O[C@@]23CC(=O)O[C@@]12C[C@H]1C[C@H](O)[C@@]2(C)Oc4cc(O)c(=O)cc(C)c4C[C@H]2CC(C)(C)/C=C/C[C@]1(C)O3	132	–	–	–	–	–	–	68.4	44.6	38.8
